Assay [1] concerns MCF7. The experiment in a line: Cytotoxicity against human MCF7 cells assessed as reduction in cell viability after 48 hrs by MTT assay. The class given is functional, cell-based. To be noted: MCF7, 48 h. Summed up: (§1)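 1 × 10^4 cells per well, pre-incubated 12 h at 37 °C under 5% CO2, then exposed to serial dilutions of compound (paclitaxel as reference) for 48 h. MTT reagent (5 mg/mL) added for a further 4 h, formazan dissolved in DMSO, absorbance read at 570 nm. Three independent experiments, each in triplicate; IC50 from sigmoid curve fitting.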
In general terms: Tetrazolium dyes change colour on reduction, which living cells bring about.

Assay [2] has as its system A549. Kind of assay: Cytotoxicity against human A549 cells assessed as reduction in cell viability after 48 hrs by MTT assay. As to conditions: A549, 48 h. It is filed as functional, cell-based. In a few lines:
as §1

Molecules are shown by their SMILES.

The IC50 is the point on the concentration scale where inhibition reaches its midpoint. As to `COc1cc(O)ccc1C(=O)C[C@H]1c2ccc(O)c(O)c2C[C@@H]1C(C)(C)O`, the results for the IC50 in assay [1] and in assay [2] were 3.9 µM and 2.5 µM, respectively.
The corresponding values for `COc1cc(C(=O)OC[C@H]2O[C@@H](Oc3ccc4ccc(=O)oc4c3)[C@H](O)[C@@H](O)[C@@H]2O)cc(OC)c1O` are greater than 10 µM and greater than 10 µM.
The corresponding values for `COC(=O)C[C@@H]1c2c(-c3ccc(O)cc3OC)cc(O)c(O)c2C[C@H]1C(C)(C)O` are 7.2 µM and 6 µM.
For `COc1cc(C(=O)OC[C@H]2O[C@@H](Oc3cc4oc(=O)ccc4cc3OC)[C@H](O)[C@@H](O)[C@@H]2O)ccc1O[C@@H]1O[C@H](CO)[C@@H](O)[C@H](O)[C@H]1O` the same measures were greater than 10 µM and greater than 10 µM.
With `COc1cc(O)ccc1C(=O)C[C@@H]1c2ccc(O)c(O)c2C[C@H]1C(C)(C)O`, the IC50 in assay [1] came to 3.3 µM; in assay [2], 2.2 µM.
For `COc1cc2ccc(=O)oc2cc1O[C@@H]1O[C@H](COC(=O)c2cc(OC)c(O[C@@H]3O[C@H](CO)[C@@H](O)[C@H](O)[C@H]3O)c(OC)c2)[C@@H](O)[C@H](O)[C@H]1O` the same measures were greater than 10 µM and greater than 10 µM.
The corresponding values for `COc1cc2ccc(=O)oc2cc1O[C@@H]1O[C@H](COC(=O)CCc2cc(OC)c(O[C@@H]3O[C@H](CO)[C@@H](O)[C@H](O)[C@H]3O)c(OC)c2)[C@@H](O)[C@H](O)[C@H]1O` are greater than 10 µM and greater than 10 µM.
With `COC(=O)C[C@@H]1c2c(-c3ccc(O)cc3OC)cc(O)c(O)c2C[C@@H]1C(C)(C)O`, the half-inhibitory concentration (IC50) in assay [1] was determined as 6.7 µM; in assay [2], 5.6 µM.

Values taken from ChEMBL document CHEMBL4041488, “Structural Characterization and Assessment of the Cytotoxicity of 2,3-Dihydro-1H-indene Derivatives and Coumarin Glucosides from the Bark of Streblus indicus” (J Nat Prod, 2016).
